# High-throughput results as filed in PubChem BioAssay.
# Sampled rows, rich in hits. Any-hit rate of the full collection: about 8.9%.
# Dynein cargo inh – blocks dynein driven cargo transport along microtubules; 3617.4 mouse cells, GR-EGFP nuclear translocation imaging; test concentration mostly 20 µM; stimulated with dexamethasone, 1 µM; active compounds read low; z-score, hits read low; 220,000 tested, 0.47% active; AID 1381;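 active = plate z-score of nuclear minus cytoplasmic receptor signal below a set negative limit, without overly bright fluorescence or cell loss, cut at about -3.5 in these data, passing the limit was not always enough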;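 also: z-score of nuclear minus cytoplasmic ring GR-EGFP intensity difference per well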
#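 medium = tetracycline-free induction medium containing charcoal-stripped FBS | also added = 1.0 µM final dexamethasone stimulus | schedule = 48 h induction, 1 h compound, 30 min dex at 37 °C | technique = fixed, Hoechst-stained cells imaged at 10x for EGFP | measure = GR-EGFP nuclear translocation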
# HSV replic up – HSV replication enhancement. HSV replication augmentation in cells, fold increase. maximum fold increase. 220,000 tested, 0.005% active; in the data active = maximum fold increase above about 1.5; inconclusive = no clear call, values can overlap the other calls; tested in PC3 cells
# b-catenin transl – modulators of beta-catenin nuclear translocation; nuclear translocation activity, % at 5 µM; 190,000 tested, 0.3% active; HeLa beta-catenin nuclear translocation, immunofluorescence imaging; AID 1665;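 active = nuclear translocation activity above 50% at 5 µM, with a well cell count of 50 or more; inconclusive = wells under 50 cells across six images, flagged as toxic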;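 also: per-cell ratio of nuclear to cytoplasmic median beta-catenin stain intensity; plate controls were DMSO negative control for no effect and GSK-3 inhibitor IX positive control for full effect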
#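 Read-out: Nuclear/cytoplasmic beta-catenin signal ratio, % activation | Assay system: Human HeLa cell line | Times: 24 h compound exposure at 37°C, 5% CO2 | Signal: Fluorescence imaging of beta-catenin antibody stain plus DAPI | Dosing: 5 µM primary, 0.02–20 µM confirmation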
# MT stabilize HCS – microtubule stabilizers in HeLa cells | % tubulin-high responders, % at 10 µM | HeLa tubulin immunostaining HCS, 24 h; share of cells brighter than vehicle mean+2SD | 200,000 tested, 0.83% active;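 active = plate Z-score above 3 for both tubulin-high and condensed-nucleus cell shares, with cell loss under 80%, at 10 µM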;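 also: anti alpha tubulin signal scored within the nucleus-defined area of each cell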
# Lmaj promast – Leishmania major promastigote growth inhibition; Leishmania major promastigotes, resazurin fluorescence viability; inhibition, % at 10 µM; 200,000 tested, 9% active; AID 1063; in the data active = inhibition above about 50%;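 also: promastigotes grown with compound for 44 hours at 28 °C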
# Dynein confirm – dynein cargo transport inhibition, confirmation; 3617.4 GR-EGFP nuclear translocation imaging, dexamethasone-induced; 1,000 tested, 69% active; calls only at 20 µM; shares compounds with Dynein cargo inh;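 active = inhibition of receptor movement into the nucleus at or above a set limit in both runs, with normal cell brightness and cell count; inconclusive = limit reached in only one run, brightness and count normal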;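 also: dexamethasone at 1 µM final in well for 30 min; nuclear minus cytoplasmic GR-EGFP mean intensity difference in channel 2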
# * hit, by the source's call; i = inactive; ? = inconclusive; / = no result shown; + = active, no number.
SMILES,Dynein cargo inh,HSV replic up,b-catenin transl,MT stabilize HCS,Lmaj promast,Dynein confirm
O=C(N=Nc1c(O)[nH]c2ccc(Br)cc12)c1cc(-c2cccs2)nc2ccccc12,-0.0574,i,0.3,6.9,21.6,/
CCOc1ccccc1N1C(=O)CC(Sc2n[nH]c(-c3ccccc3)n2)C1=O (stereo unspecified),-4.12*,i,-4.2,1.3,-3.6,+
Cc1ccc(N(CCC(=O)NC(C)(C)C)S(=O)(=O)c2ccc(C)cc2)cc1,0.327,i,-0.3,2.4,0.0,/
COc1ccc(C(=O)/C=C/C(=O)N(CC(=O)NCCC(C)C)Cc2cccs2)c(O)c1,-6.14*,i,7.8,1.5,15.6,+
O=C1CN(C(=O)Cn2ncc(Cl)c(Cl)c2=O)c2ccccc2N1,-6.8*,i,-7.0,4.2,73.8*,+
OC(COc1ccccc1)CN1CCCC1 (stereo unspecified),-0.326,i,1.4,2.8,-4.8,/
Cc1ccc(Sc2ccc(NC(=O)CCl)cc2)cc1C,-4.53*,i,2.9,2.2,100.0*,+
CC(C)c1ccc(CN2CCN(C(=O)CCl)CC2)cc1,-5.92*,i,-3.3,1.1,98.9*,+
COc1ccc(NC(=S)NC(NC(=O)c2cccc(C)c2)C(Cl)(Cl)Cl)c([N+](=O)[O-])c1 (stereo unspecified),0.11,i,-1.2,2.5,35.0,/
CN(C)CC(C(=O)c1ccccc1)c1ccccc1 (stereo unspecified),-3.72*,i,/,8.8,100.2*,+
Cc1c(Nc2ncnc3c2cnn3-c2ccccc2)c(=O)n(-c2ccccc2)n1C,1.49,i,-0.7,1.4,9.3,/
CS(=O)(=O)c1nc(-c2ccc(Br)cc2)cc(-c2ccccc2)c1C#N,-5.98*,i,/,44.2,83.9*,+
Cc1ccc2nc(SCC(=O)Nc3ccc(C(N)=O)cc3)[nH]c2c1,-6.66*,i,1.4,4.0,13.1,i
CS(=O)(=O)N(Cc1ccccc1)c1ccccn1,1.01,i,-1.1,1.3,-5.6,/
O=C(CCl)Nc1cc(SCC(O)CO)cc([N+](=O)[O-])c1 (stereo unspecified),-5.93*,i,11.0,92.9,16.5,+
COC(=O)CSc1ncc(OC)c(OC)n1,/,i,/,1.1,-3.7,/
CC(=O)OCCNc1cc(SCc2ccco2)c2nonc2c1[N+](=O)[O-],-5.83*,i,-1.2,4.9,32.6,+
COc1ccc(C)cc1S(=O)(=O)n1ccnc1C,1.43,i,0.5,1.4,-1.1,/
CCOc1ccc(C2C(C(=O)c3ccc(C)o3)=C(O)C(=O)N2CCCN(CC)CC)cc1 (stereo unspecified),-0.678,i,-0.7,/,/,/
CC(C)CCNc1cc(=O)n(C)c(=O)n1C,-0.896,i,/,4.9,-6.5,/
CC(C)(C)c1cc(CN(CCO)CCO)cc(C(C)(C)C)c1O,-5.84*,i,/,2.3,-2.5,+
CC(C)c1ccccc1-n1c(SCC(=O)N2CCc3ccccc3C2)nc2ccccc2c1=O,-0.341,i,5.8,2.0,41.5,/
COC(=O)NC(=C(Cl)Cl)S(=O)(=O)c1ccccc1,-5.83*,i,5.3,3.3,96.7*,+
CCOc1ccc(/C=C/C(O)=C2/C(=O)NC3(C)CC2c2ccccc2O3)cc1OC (stereo unspecified),-1.1,i,/,8.7,27.3,/
COc1ccc2[nH]c(=O)c(CN(C)C(=O)c3ccncc3)cc2c1,-0.641,i,-4.9,2.5,0.3,/
SMILES,Dynein cargo inh,HSV replic up,b-catenin transl,MT stabilize HCS,Lmaj promast,Dynein confirm
Cc1nnc(NC(=O)c2sc3nc(-c4cccs4)cc(C(F)(F)F)c3c2N)s1,-6.12,?,3.0,4.7,-2.6,i
Cc1sc(NC(=O)CCl)c(C(=O)c2ccccc2)c1C,-3.75*,i,-3.1,2.1,100.6*,+
COc1ccc(C=O)cc1Cn1ccnc1,-0.686,i,-0.2,3.3,-7.9,/
COc1ccc(OCCCC(=O)NCCc2ccc(OC)c(OC)c2)cc1,0.733,i,-0.8,3.2,-3.9,/
CCOC(=O)C(=Cc1ccc(OCc2ccc([N+](=O)[O-])cc2)c(OC)c1)C(=O)OCC,-4.09*,i,-4.1,8.6,19.0,+
Cc1cc(C)c(C(=O)CC2(O)C(=O)Nc3ccccc32)cc1C (stereo unspecified),0.832,i,/,1.7,1.1,/
O=S(=O)(Nc1ccc(N=Nc2ccccc2)cc1)c1ccccc1,-0.871,i,0.7,4.3,-4.5,/
CCOC(=O)C(=Cc1c[nH]c2ccc(S(=O)(=O)N(C)C)cc12)C(=O)OCC,-4.71*,i,0.7,/,/,+
